Source: ChEMBL document CHEMBL4261538, “Synthesis and molecular docking studies of xanthone attached amino acids as potential antimicrobial and anti-inflammatory agents” (Medchemcomm, 2017)
Activity calls are given as the source filed them. The calls are words filed in the database; no cut-off is given here.

Tests used:
[1] = tested on: Staphylococcus aureus; assay: Antibacterial activity against Staphylococcus aureus at 25 ug/ml incubated for 24 hrs by agar well diffusion method; type: functional; details: read-out: DIZ
Procedure, shortened: (§1)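 Bacteria grown in nutrient broth at 37 °C for 24 h, then subcultured at room temperature. Compounds dissolved in DMSO at 5 mg mL⁻¹ and 5–20 µL added to 6 mm wells, giving 25, 50, 75, 100 µg per well. Gentamicin was the positive control and DMSO the negative control. Plates held at 37 °C for 24 h, then inhibition zone diameter (mm) measured. Values are means of three determinations.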

[2] = tested on: Staphylococcus aureus; assay: Antibacterial activity against Staphylococcus aureus at 50 ug/ml incubated for 24 hrs by agar well diffusion method; type: functional; details: read-out: DIZ; procedure, shortened: as §1
[3] = tested on: Staphylococcus aureus; assay: Antibacterial activity against Staphylococcus aureus at 75 ug/ml incubated for 24 hrs by agar well diffusion method; type: functional; details: read-out: DIZ; procedure, shortened: as §1
[4] = tested on: Staphylococcus aureus; assay: Antibacterial activity against Staphylococcus aureus at 100 ug/ml incubated for 24 hrs by agar well diffusion method; type: functional; details: read-out: DIZ; procedure, shortened: as §1
[5] = tested on: Bacillus subtilis; assay: Antibacterial activity against Bacillus subtilis at 25 ug/ml incubated for 24 hrs by agar well diffusion method; type: functional; details: read-out: DIZ; procedure, shortened: as §1
[6] = tested on: Bacillus subtilis; assay: Antibacterial activity against Bacillus subtilis at 50 ug/ml incubated for 24 hrs by agar well diffusion method; type: functional; details: read-out: DIZ; procedure, shortened: as §1
[7] = tested on: Bacillus subtilis; assay: Antibacterial activity against Bacillus subtilis at 75 ug/ml incubated for 24 hrs by agar well diffusion method; type: functional; details: read-out: DIZ; procedure, shortened: as §1
[8] = tested on: Bacillus subtilis; assay: Antibacterial activity against Bacillus subtilis at 100 ug/ml incubated for 24 hrs by agar well diffusion method; type: functional; details: read-out: DIZ; procedure, shortened: as §1
[9] = tested on: Escherichia coli; assay: Antibacterial activity against Escherichia coli at 25 ug/ml incubated for 24 hrs by agar well diffusion method; type: functional; details: read-out: DIZ; procedure, shortened: as §1
[10] = tested on: Escherichia coli; assay: Antibacterial activity against Escherichia coli at 50 ug/ml incubated for 24 hrs by agar well diffusion method; type: functional; details: read-out: DIZ; procedure, shortened: as §1
[11] = tested on: Escherichia coli; assay: Antibacterial activity against Escherichia coli at 75 ug/ml incubated for 24 hrs by agar well diffusion method; type: functional; details: read-out: DIZ; procedure, shortened: as §1
[12] = tested on: Escherichia coli; assay: Antibacterial activity against Escherichia coli at 100 ug/ml incubated for 24 hrs by agar well diffusion method; type: functional; details: read-out: DIZ; procedure, shortened: as §1
[13] = tested on: Klebsiella pneumoniae; assay: Antibacterial activity against Klebsiella pneumoniae at 25 ug/ml incubated for 24 hrs by agar well diffusion method; type: functional; details: read-out: DIZ; procedure, shortened: as §1
[14] = tested on: Klebsiella pneumoniae; assay: Antibacterial activity against Klebsiella pneumoniae at 50 ug/ml incubated for 24 hrs by agar well diffusion method; type: functional; details: read-out: DIZ; procedure, shortened: as §1
[15] = tested on: Klebsiella pneumoniae; assay: Antibacterial activity against Klebsiella pneumoniae at 75 ug/ml incubated for 24 hrs by agar well diffusion method; type: functional; details: read-out: DIZ; procedure, shortened: as §1
[16] = tested on: Klebsiella pneumoniae; assay: Antibacterial activity against Klebsiella pneumoniae at 100 ug/ml incubated for 24 hrs by agar well diffusion method; type: functional; details: read-out: DIZ; procedure, shortened: as §1
[17] = tested on: Aspergillus niger; assay: Antifungal activity against Aspergillus niger at 25 ug/ml incubated for 48 hrs by agar well diffusion method; type: functional; details: read-out: DIZ
Procedure, shortened: (§2)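 Compounds dissolved in DMSO at 5 mg mL⁻¹ and 5–20 µL added to 6 mm wells, giving 25, 50, 75, 100 µg per well. Bavistin was the positive control and DMSO the negative control. Plates incubated at 28 °C for 48 h, then inhibition zone diameter (mm) measured. Values are means of three determinations.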

[18] = tested on: Aspergillus niger; assay: Antifungal activity against Aspergillus niger at 50 ug/ml incubated for 48 hrs by agar well diffusion method; type: functional; details: read-out: DIZ; procedure, shortened: as §2
[19] = tested on: Aspergillus niger; assay: Antifungal activity against Aspergillus niger at 75 ug/ml incubated for 48 hrs by agar well diffusion method; type: functional; details: read-out: DIZ; procedure, shortened: as §2
[20] = tested on: Aspergillus niger; assay: Antifungal activity against Aspergillus niger at 100 ug/ml incubated for 48 hrs by agar well diffusion method; type: functional; details: read-out: DIZ; procedure, shortened: as §2
[21] = tested on: Candida albicans; assay: Antifungal activity against Candida albicans at 25 ug/ml incubated for 48 hrs by agar well diffusion method; type: functional; details: read-out: DIZ; procedure, shortened: as §2
[22] = tested on: Candida albicans; assay: Antifungal activity against Candida albicans at 50 ug/ml incubated for 48 hrs by agar well diffusion method; type: functional; details: read-out: DIZ; procedure, shortened: as §2
[23] = tested on: Candida albicans; assay: Antifungal activity against Candida albicans at 75 ug/ml incubated for 48 hrs by agar well diffusion method; type: functional; details: read-out: DIZ; procedure, shortened: as §2
[24] = tested on: Candida albicans; assay: Antifungal activity against Candida albicans at 100 ug/ml incubated for 48 hrs by agar well diffusion method; type: functional; details: read-out: DIZ; procedure, shortened: as §2
[25] = tested on: Fusarium oxysporum; assay: Antifungal activity against Fusarium oxysporum at 25 ug/ml incubated for 48 hrs by agar well diffusion method; type: functional; details: read-out: DIZ; procedure, shortened: as §2
[26] = tested on: Fusarium oxysporum; assay: Antifungal activity against Fusarium oxysporum at 50 ug/ml incubated for 48 hrs by agar well diffusion method; type: functional; details: read-out: DIZ; procedure, shortened: as §2
[27] = tested on: Fusarium oxysporum; assay: Antifungal activity against Fusarium oxysporum at 75 ug/ml incubated for 48 hrs by agar well diffusion method; type: functional; details: read-out: DIZ; procedure, shortened: as §2
[28] = tested on: Fusarium oxysporum; assay: Antifungal activity against Fusarium oxysporum at 100 ug/ml incubated for 48 hrs by agar well diffusion method; type: functional; details: read-out: DIZ; procedure, shortened: as §2
[29] = tested on: Staphylococcus aureus; assay: Antibacterial activity against Staphylococcus aureus incubated for 24 hrs by microdilution method; type: functional
[30] = tested on: Bacillus subtilis; assay: Antibacterial activity against Bacillus subtilis incubated for 24 hrs by microdilution method; type: functional
[31] = tested on: Escherichia coli; assay: Antibacterial activity against Escherichia coli incubated for 24 hrs by microdilution method; type: functional
[32] = tested on: Klebsiella pneumoniae; assay: Antibacterial activity against Klebsiella pneumoniae incubated for 24 hrs by microdilution method; type: functional
[33] = tested on: Aspergillus niger; assay: Antifungal activity against Aspergillus niger incubated for 48 to 72 hrs by microdilution method; type: functional
Procedure, shortened: (§3)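 Sabouraud agar plates inoculated with fungal suspension at 10⁵ CFU mL⁻¹ plus serially diluted compounds and bavistin reference, both in DMSO. Incubated at 25 °C for 48–72 h. MIC is the lowest concentration completely inhibiting growth. Values are means of three determinations.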

[34] = tested on: Candida albicans; assay: Antifungal activity against Candida albicans incubated for 48 to 72 hrs by microdilution method; type: functional; procedure, shortened: as §3
[35] = tested on: Fusarium oxysporum; assay: Antifungal activity against Fusarium oxysporum incubated for 48 to 72 hrs by microdilution method; type: functional; procedure, shortened: as §3
[36] = tested on: Staphylococcus aureus; assay: Induction of cell membrane damage in Staphylococcus aureus assessed as cell content leakage at MIC by spectrophotometric method; type: functional, organism-based; details: TDE = time-dependent effect
Procedure, shortened: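 Log-phase S. aureus inoculated into 0.1% sterile peptone water, with an untreated control, and held at 37 °C for 0, 30, 60 and 120 min. 1 mL of broth centrifuged and supernatant OD read at 260 nm to measure released DNA. Run in triplicate, repeated three times.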

[37] = tested on: Erythrocyte; assay: Anti-inflammatory activity in human RBC assessed as inhibition of hypotonic solution-induced hemolysis after 10 mins by spectrophotometric method; type: functional, cell-based
Procedure, shortened: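 Human blood (heparinized) washed with 0.9% saline, packed cells made into a 40% v/v stock in isotonic phosphate buffer (154 mM NaCl, 10 mM sodium phosphate, pH 7.4). Stock RBC mixed with hypotonic buffer (50 mM NaCl, 10 mM phosphate, pH 7.4) plus sample at 20–100 µg mL⁻¹.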

[38] = tested on: Staphylococcus aureus; assay: Induction of cell membrane damage in Staphylococcus aureus assessed as cell content leakage at MIC after 2 hrs by SEM analysis; type: functional, organism-based

Compound	zone of inhibition at 25 µg/mL [1] [mm]	zone of inhibition at 50 µg/mL [2] [mm]	zone of inhibition at 75 µg/mL [3] [mm]	zone of inhibition at 100 µg/mL [4] [mm]	zone of inhibition at 25 µg/mL [5] [mm]	zone of inhibition at 50 µg/mL [6] [mm]	zone of inhibition at 75 µg/mL [7] [mm]	zone of inhibition at 100 µg/mL [8] [mm]	zone of inhibition at 25 µg/mL [9] [mm]	zone of inhibition at 50 µg/mL [10] [mm]	zone of inhibition at 75 µg/mL [11] [mm]	zone of inhibition at 100 µg/mL [12] [mm]	zone of inhibition at 25 µg/mL [13] [mm]	zone of inhibition at 50 µg/mL [14] [mm]	zone of inhibition at 75 µg/mL [15] [mm]	zone of inhibition at 100 µg/mL [16] [mm]	zone of inhibition at 25 µg/mL [17] [mm]	zone of inhibition at 50 µg/mL [18] [mm]	zone of inhibition at 75 µg/mL [19] [mm]	zone of inhibition at 100 µg/mL [20] [mm]	further results
Cl.N[C@@H](Cc1c[nH]c2ccccc12)C(=O)Oc1ccc2c(=O)c3ccccc3oc2c1	24	31	37	42	26	32	36	43	26	31	38	43	23	30	37	44	28	31	40	46	zone of inhibition at 25 µg/mL [21]: 26 mm; zone of inhibition at 50 µg/mL [22]: 33 mm; zone of inhibition at 75 µg/mL [23]: 39 mm; zone of inhibition at 100 µg/mL [24]: 44 mm; zone of inhibition at 25 µg/mL [25]: 25 mm; zone of inhibition at 50 µg/mL [26]: 32 mm; zone of inhibition at 75 µg/mL [27]: 37 mm; zone of inhibition at 100 µg/mL [28]: 42 mm; MIC [29]: 16 mg/L; MIC [30]: 16 mg/L; MIC [31]: 15 mg/L; MIC [32]: 22 mg/L; MIC [33]: 21 mg/L; MIC [34]: 20 mg/L; MIC [35]: 20 mg/L; Activity [36]: Tde; IC50 [37]: 26 mg/L
Cl.N[C@@H](Cc1ccc(O)cc1)C(=O)Oc1ccc2c(=O)c3ccccc3oc2c1	23	27	35	39	23	26	38	40	21	26	34	39	21	26	31	37	24	31	38	40	zone of inhibition at 25 µg/mL [21]: 23 mm; zone of inhibition at 50 µg/mL [22]: 30 mm; zone of inhibition at 75 µg/mL [23]: 36 mm; zone of inhibition at 100 µg/mL [24]: 39 mm; zone of inhibition at 25 µg/mL [25]: 21 mm; zone of inhibition at 50 µg/mL [26]: 28 mm; zone of inhibition at 75 µg/mL [27]: 35 mm; zone of inhibition at 100 µg/mL [28]: 41 mm; MIC [29]: 18 mg/L; MIC [30]: 19 mg/L; MIC [31]: 20 mg/L; MIC [32]: 17 mg/L; MIC [33]: 21 mg/L; MIC [34]: 23 mg/L; MIC [35]: 23 mg/L; Activity [38]: Active; IC50 [37]: 32 mg/L
